# Measurements reported in ChEMBL document CHEMBL3877298, “Discovery of benzimidazole derivatives as modulators of mitochondrial function: A potential treatment for Alzheimer's disease” (Eur J Med Chem, 2017).
# What was measured:
# [1] = molecular target: Translocator protein (Mus musculus) (UniProt P50637); assay: Inhibition of TSPO in mouse HT22 cells assessed as inhibition of amyloid beta (1 to 42)-induced ROS generation at 5 uM after 6 hrs by DCFDA staining based fluorescence assay relative to control; type: cell-based; conditions: HT-22
# [2] = molecular target: Translocator protein (Rattus norvegicus, UniProt P16257); assay: Displacement of [3H]PK11195 from TSPO in Sprague-Dawley rat cerebral cortex membranes after 60 mins by microbeta liquid scintillation counting method; parameters: species or system Membrane
# [3] = Total clearance in Sprague-Dawley rat at 10 mg/kg, iv by LC-MS/MS analysis; type: ADME, organism-based; conditions: in vivo
# Method in brief: (§1)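 Male SD rats, 8 weeks old, given 10 mg/kg intravenously (n = 4). Plasma mixed with carbamazepine internal standard in acetonitrile, vortexed, centrifuged at 10,000×g, and the supernatant analysed by LC-MS/MS. Parameters reported as mean ± SD.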
# [4] = molecular target: Voltage-gated inwardly rectifying potassium channel KCNH2 (Homo sapiens, UniProt Q12809); assay: Inhibition of human ERG expressed in CHOK1 cells by automated patch clamp method; type: cell-based, CHO-K1
# [5] = molecular target: CYP2C19 (Homo sapiens, UniProt P33261); assay: Inhibition of recombinant human CYP2C19 expressed in baculosomes coexpressing rabbit NADPH-P450 reudctase assessed as residual activity at 10 uM preincubated for 5 mins followed by substrate and NADP+ addition measured after 20 mins by fluorescence assay relative to control; type: ADME; conditions: read-out: Activity
# Method in brief: (§2)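 Vivid CYP450 kit: recombinant human CYP isozyme in Baculosomes with rabbit NADPH-P450 reductase, plus regeneration system (3.3 mM glucose-6-phosphate, 0.3 U/mL G6PDH in 100 mM potassium phosphate, pH 8.0). Mixture preincubated with sample for 5 min at 37 °C. Vivid substrate and 0.1 mM NADP+ were then added, and remaining activity read by fluorescence after 20 min.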
# [6] = AUClast in Sprague-Dawley rat at 10 mg/kg, po by LC-MS/MS analysis; type: ADME, organism-based; parameters: dose 10 mg/kg, route oral, time 0 - last; conditions: in vivo
# Method in brief: (§3)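 Male SD rats, 8 weeks old, acclimatised at least 1 week; compound dissolved at 10 mg/2 mL in N-methyl-2-pyrrolidone/Tween80/water (1:2:7) by 5 min sonication, given 10 mg/kg by oral gavage at 2 mL/kg (n = 5). Heart-puncture blood drawn at 30 min and 3 h, plasma spun and stored at -70 °C. Samples mixed with carbamazepine internal standard in acetonitrile and assayed by LC-MS/MS.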
# [7] = tested on: Mus musculus; assay: Cognition enhancing effect in ICR mouse model of acute Alzheimer's disease assessed as reversal of amyloid beta (1 to 42)-induced cognitive deficit by measuring spatial working memory at 30 mg/kg, ip daily for 6 days measured on day 7 by Y maze spontaneous alteration test relative to control; type: functional
# Method in brief: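 Male ICR mice (6 weeks, 30–33 g) received Aβ1-42 500 pmol ICV in 10% DMSO/PBS. Compound in 20% cyclodextrin was given at 30 mg/kg daily for 6 days (n = 7 per group). One day later, each mouse explored a three-arm Y-maze for 8 min, and the sequence of arm entries was used to calculate % spontaneous alternation.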
# [8] = AUC (0 to infinity) in Sprague-Dawley rat at 10 mg/kg, po by LC-MS/MS analysis; type: ADME, organism-based; parameters: dose 10 mg/kg, route oral, time infinity; conditions: in vivo; method in brief: as §3
# [9] = molecular target: Translocator protein (Homo sapiens, UniProt P30536); assay: Binding affinity to recombinant human TSPO by SPR assay
# Method in brief: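 Biacore T200 at 25 °C with recombinant human TSPO (18 kDa) amine-coupled to a CM5 chip in 10 mM sodium acetate pH 4.5, giving 4000–6000 RU. Compounds from 10 mM DMSO stocks were diluted in PBS-P; running buffer held 1.0% DMSO. Five concentrations, 0.01–5 µM, were injected at 50 µL/min (120 s contact, 300 s dissociation), with blanks and regeneration. KD reported.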
# [10] = Volume of distribution at steady state in Sprague-Dawley rat at 10 mg/kg, iv by LC-MS/MS analysis; type: ADME, organism-based; conditions: in vivo, read-out: Vdss; method in brief: as §1
# [11] = Cytotoxicity against mouse HT22 cells assessed as cell viability at 5 uM after 24 hrs by MTT assay relative to control; type: toxicity, HT-22; conditions: read-out: Activity
# Method in brief: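 MTT was added for 2 h, then solubilising solution (10% Triton X-100 in isopropanol with 0.1 M HCl) for 2 h more. Absorbance read at 560 nm; % inhibition normalised to vehicle, and viability taken from compound-only wells.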
# [12] = Drug excretion in Sprague-Dawley rat at 10 mg/kg, po by LC-MS/MS analysis; type: ADME, organism-based; conditions: in vivo, read-out: Drug excretion
# [13] = molecular target: CYP2C9 (Homo sapiens, UniProt P11712); assay: Inhibition of recombinant human CYP2C9 expressed in baculosomes coexpressing rabbit NADPH-P450 reudctase assessed as residual activity at 10 uM preincubated for 5 mins followed by substrate and NADP+ addition measured after 20 mins by fluorescence assay relative to control; type: ADME; conditions: read-out: Activity; method in brief: as §2
# [14] = Oral bioavailability in Sprague-Dawley rat at 10 mg/kg by LC-MS/MS analysis; type: ADME, organism-based; conditions: in vivo; method in brief: as §3
# Translocator protein (Rattus norvegicus, UniProt P16257), sequence (P16257 whole entry, looked up): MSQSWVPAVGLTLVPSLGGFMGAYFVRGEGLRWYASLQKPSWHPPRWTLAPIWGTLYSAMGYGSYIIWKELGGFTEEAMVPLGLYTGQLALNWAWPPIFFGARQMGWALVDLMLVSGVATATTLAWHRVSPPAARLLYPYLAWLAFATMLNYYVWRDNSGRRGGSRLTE
# Translocator protein (Homo sapiens, UniProt P30536), sequence (P30536 whole entry): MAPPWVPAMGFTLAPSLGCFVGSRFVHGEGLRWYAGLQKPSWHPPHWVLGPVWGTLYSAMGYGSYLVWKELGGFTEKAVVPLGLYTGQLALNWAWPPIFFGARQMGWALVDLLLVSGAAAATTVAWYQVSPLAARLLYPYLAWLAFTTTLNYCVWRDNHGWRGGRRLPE
# Voltage-gated inwardly rectifying potassium channel KCNH2, sequence (Q12809 whole entry): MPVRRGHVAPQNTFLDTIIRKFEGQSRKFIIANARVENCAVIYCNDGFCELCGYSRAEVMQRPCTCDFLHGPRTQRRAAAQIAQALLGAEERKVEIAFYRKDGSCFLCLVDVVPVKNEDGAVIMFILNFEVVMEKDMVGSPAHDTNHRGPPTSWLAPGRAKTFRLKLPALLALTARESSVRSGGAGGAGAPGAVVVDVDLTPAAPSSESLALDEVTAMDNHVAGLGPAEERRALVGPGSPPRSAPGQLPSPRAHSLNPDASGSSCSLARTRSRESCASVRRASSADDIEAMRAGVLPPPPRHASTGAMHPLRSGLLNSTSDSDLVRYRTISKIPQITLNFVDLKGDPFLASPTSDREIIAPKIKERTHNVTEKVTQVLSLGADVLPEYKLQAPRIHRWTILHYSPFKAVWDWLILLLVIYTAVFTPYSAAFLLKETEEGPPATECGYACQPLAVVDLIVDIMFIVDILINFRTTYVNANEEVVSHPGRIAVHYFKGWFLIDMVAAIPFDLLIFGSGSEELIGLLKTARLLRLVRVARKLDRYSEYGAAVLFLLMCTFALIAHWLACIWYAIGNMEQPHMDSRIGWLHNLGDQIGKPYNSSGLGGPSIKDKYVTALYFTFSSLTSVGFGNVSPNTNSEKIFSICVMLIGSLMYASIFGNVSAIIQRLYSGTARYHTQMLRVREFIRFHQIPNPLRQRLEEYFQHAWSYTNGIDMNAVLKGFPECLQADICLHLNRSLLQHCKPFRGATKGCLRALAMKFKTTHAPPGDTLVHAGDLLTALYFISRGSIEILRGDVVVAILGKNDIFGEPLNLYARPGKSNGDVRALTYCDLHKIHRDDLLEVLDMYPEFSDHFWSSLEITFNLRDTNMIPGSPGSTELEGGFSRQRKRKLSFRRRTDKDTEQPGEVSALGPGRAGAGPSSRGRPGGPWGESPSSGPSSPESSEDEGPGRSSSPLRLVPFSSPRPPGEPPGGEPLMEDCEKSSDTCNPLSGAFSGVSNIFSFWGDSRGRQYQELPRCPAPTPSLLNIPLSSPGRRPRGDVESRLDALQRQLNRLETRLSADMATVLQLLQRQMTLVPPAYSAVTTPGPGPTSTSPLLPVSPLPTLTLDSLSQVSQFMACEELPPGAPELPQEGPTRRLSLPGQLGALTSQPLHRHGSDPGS
# CYP2C9, sequence (P11712 whole entry): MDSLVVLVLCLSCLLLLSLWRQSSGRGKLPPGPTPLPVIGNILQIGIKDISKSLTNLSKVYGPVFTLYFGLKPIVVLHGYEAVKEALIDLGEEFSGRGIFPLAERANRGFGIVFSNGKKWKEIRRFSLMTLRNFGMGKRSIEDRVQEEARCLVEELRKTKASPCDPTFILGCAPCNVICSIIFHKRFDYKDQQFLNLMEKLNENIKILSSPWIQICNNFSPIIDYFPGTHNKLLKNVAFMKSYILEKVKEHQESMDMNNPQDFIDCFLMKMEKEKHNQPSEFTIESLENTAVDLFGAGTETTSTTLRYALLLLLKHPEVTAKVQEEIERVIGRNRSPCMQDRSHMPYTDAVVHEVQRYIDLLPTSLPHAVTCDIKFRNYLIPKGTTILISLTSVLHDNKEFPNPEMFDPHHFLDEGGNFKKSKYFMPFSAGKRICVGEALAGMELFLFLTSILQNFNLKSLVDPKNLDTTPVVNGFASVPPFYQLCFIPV
# Translocator protein (Mus musculus), sequence (P50637 whole entry, looked up): as the sequence (P16257 whole entry, looked up) above, with S2P, Q3E, I67V, E77D, V110A, M113L, M149V, T168P counted along it
# CYP2C19, sequence (P33261 whole entry): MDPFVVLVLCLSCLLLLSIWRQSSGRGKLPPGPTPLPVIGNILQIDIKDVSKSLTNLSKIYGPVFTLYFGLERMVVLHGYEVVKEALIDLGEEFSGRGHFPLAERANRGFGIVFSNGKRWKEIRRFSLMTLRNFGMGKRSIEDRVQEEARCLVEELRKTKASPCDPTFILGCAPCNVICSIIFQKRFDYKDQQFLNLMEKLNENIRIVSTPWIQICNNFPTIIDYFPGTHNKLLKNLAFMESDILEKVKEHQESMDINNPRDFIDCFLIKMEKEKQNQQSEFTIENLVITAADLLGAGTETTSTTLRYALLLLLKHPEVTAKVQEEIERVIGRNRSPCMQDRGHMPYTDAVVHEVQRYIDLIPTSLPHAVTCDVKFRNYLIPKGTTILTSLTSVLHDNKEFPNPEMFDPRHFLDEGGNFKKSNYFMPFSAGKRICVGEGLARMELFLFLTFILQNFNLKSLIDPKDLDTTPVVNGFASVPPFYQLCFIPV
smiles,measurement,setting,value
Cc1ccc(C(C)C)cc1NC(=O)Cn1c(Cc2c(Cl)cccc2Cl)nc2ccccc21,inhibition,[1],85%
same,IC50,[2],74.3 nM
same,Ki,[2],22.8 nM
same,clearance,[3],54.5 mL/min/kg
same,IC50,[4],> 100000 nM
same,"activity at 20 min, 10 µM",[5],57.3%
same,AUC(0-t),[6],128 ng·h/mL
same,Activity,[7],72%
same,AUC(0-inf),[8],136 ng·h/mL
same,Kd,[9],108 nM
same,Vd,[10],6.21 L/kg
same,"viability at 24 h, 5 µM",[11],88 to 109%
same,dose excreted,[12],0.01%
same,"activity at 20 min, 10 µM",[13],54.7%
same,bioavailability,[14],3.7%
